Experimental data from ChEMBL document CHEMBL4513216, “Probing the Open Global Health Chemical Diversity Library for Multistage-Active Starting Points for Next-Generation Antimalarials” (ACS Infect Dis, 2020).

test: Toxicity liver stage against HepG2, at 10uM; format: cell-based; parameters: test concentration 10 uM, cell line HepG2-A16-CD81EGFP; conditions: human, HepG2-A16-CD81EGFP cells; read-out: INHIBITION
Method in brief: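 Uninfected HepG2-A16-CD81EGFP cells, 3 × 10^3 per well, 1536-well, plated on prespotted compound at 10 μM final, parasite-free screening media added to match infected plates; puromycin 10 μM positive, DMSO 0.5% negative; run in parallel with 48 h PbLuc assay at 37 °C, 5% CO2; viability by CellTiter-Glo luminescence, normalized to controls.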

Structure (SMILES)	cytotoxicity at 10 µM [%]
O=c1ncn(-c2ccccc2F)c2ncccc12	-2.26
O=C(NC[C@@H]1CCCO1)c1cccnc1N1CCCC1c1ccccn1 (stereo partly specified)	-1.08
CC(C)CCc1n[nH]c(C(=O)O)c1Cl	-5.47
Cc1nn(-c2ncnc3[nH]cnc23)c2c1C(C(C)C)CC(=O)N2 (stereo unspecified)	10.8
COC(=O)CNC(=O)c1cn(-c2ccccn2)c(=O)c2ccccc12	0.0537
CSCC(C)(O)CNC(=O)c1cc(Cl)ccc1Cl (stereo unspecified)	9.88
NC(=O)N1CC[C@H]2CO[C@H](CNC(=O)c3ccnnc3)[C@H]2C1	-4.7
CC(C)c1nc(-c2cc(C(=O)NCCCO)c3ccccn23)cs1	9.7
O=C(c1ccoc1)N1C[C@H]2CC[C@@]3(N=C(c4ccccc4)NC3=O)[C@H]2C1	6.79
Cc1ccc(-c2cc(C(=O)O)sn2)cc1	2.2
CCCc1nnsc1C(=O)NCC1CCN(S(C)(=O)=O)CC1	-19.7
Cn1cc(CN2CC[C@@H]3O[C@H](C(=O)N4CCOCC4)C[C@@H]32)cn1	-8.08
O=C(N[C@@H]1CN(Cc2ccc3c(c2)OCO3)[C@@H]2CCCO[C@@H]21)C1CC1	2.06
Cn1c(SCC(N)=O)nnc1-c1csc2c1CCCC2	36.2
Cc1cc(-c2ccc(=O)n(CCNC(=O)C3CC3)n2)c(C)o1	-10.2
Cc1cnc(CCNC(=O)C2CCN(S(=O)(=O)c3ccc(F)cc3)C2)s1 (stereo unspecified)	2.56
CC(=O)N1CCC(C(=O)c2cnn(-c3ccccc3)c2N)C1 (stereo unspecified)	5.54
CNC(=O)C1CN(Cc2cc(C)on2)CCN(C(C)=O)C1 (stereo unspecified)	-3.02
Cc1ncsc1C(=O)N1CCC(c2ncncc2-c2ccnc(N)c2)C1 (stereo unspecified)	-0.197
CC1(C(=O)N2CCN(C3CCCC3)CC2)CNCCO1 (stereo unspecified)	6.26
COC(=O)c1c(C(F)(F)F)cnc(OC)c1Cl	7.03
CC(O)CN1CCN(Cc2cccc(C#N)c2)CC1 (stereo unspecified)	9.56
CCOC(C)c1nc(COc2nc(C)no2)cs1 (stereo unspecified)	-1.64

Structure (SMILES)	cytotoxicity at 10 µM [%]
COCCCN1Cc2cccc(NC(=O)C(C)(C)C)c2C1	2.06
FC(F)(F)Sc1ccccc1NCc1nc(C2CC2)no1	0.858
Cc1ccc(N2CCCC(N(C)c3nn4cc(C)nc4s3)C2)nn1 (stereo unspecified)	8.45
CNS(=O)(=O)c1ccccc1N1CCN(C(=O)C(C)C)CC1	4
CCOCCS(=O)(=O)Cc1ccn(-c2cccc(F)c2)n1	4.48
Cn1cc(C(=O)CC2CCCN2C(=O)c2ccc3[nH]ncc3c2)cn1 (stereo unspecified)	-2.53
CN(C)C(C(=O)NCC1(O)CCCCC1)c1c(F)cccc1F (stereo unspecified)	-5.52
O=S(=O)(c1c(F)cccc1F)N1CCCC1c1nnc2n1CCCCC2 (stereo unspecified)	11.2
CCC(Nc1nc(C(F)(F)F)nc2ccccc12)C(=O)O (stereo unspecified)	3.75
CCOCCNC(=O)Nc1cccc(-c2nccn2C)c1	-3.26
N#Cc1ccc(CNC(=O)NC2CCCN(c3ncccn3)C2)cc1 (stereo unspecified)	5.38
CC(OCCCNC(=O)c1cccnc1O)c1ccccc1 (stereo unspecified)	4.88
CN(CCNc1cc(N2CCCC2CO)ncn1)Cc1ccccc1 (stereo unspecified)	15.7
c1ccc(-c2nc(CN3CCn4c(nnc4C4CC4)C3)no2)cc1	-3.47
CN1CCN(C(=O)C2CCCN2c2ncnc3ccsc23)CC1 (stereo unspecified)	9.19
COc1cc(C)nc(N2CCN(C(C)c3nc(C4CC4)no3)CC2)n1 (stereo unspecified)	1.46
O=C(NCCNC(=O)c1ccc(Br)cc1)c1ccc(O)cc1	-0.988
O=C(Nc1cc(C2CCOCC2)[nH]n1)c1cscn1	-7.84
CN(C(=O)CCOc1ccccc1)C1CCN(CC2CCOC2)CC1 (stereo unspecified)	-7.7
O=C(NCCCO)Nc1ccccc1	1.52
Cc1cc(C(=O)N2CCCC(N3CCNC3=O)C2)nn1C(C)(C)C (stereo unspecified)	-1.44
COc1ccc(CNc2nnc(CC(C)(C)C)o2)cc1C#N	-10.1
Cn1cc(-c2cccc(CNC(=O)N3CCC[C@@H]3CO)c2)cn1	-5.89

Structure (SMILES)	cytotoxicity at 10 µM [%]
c1cnc(N2CCC(NCc3cnc(C4CCC4)s3)CC2)nc1	4.24
O=S(=O)(NC1CCC2(CC1)OCCO2)c1cccc(Br)c1	-5.65
Cc1csc(NC(=O)NCCCN2CCC(C(N)=O)CC2)n1	2.48
CCC(C)NS(=O)(=O)Cc1cccc(NC(=O)C2=CCCC2)c1 (stereo unspecified)	-0.217
Cc1noc2ncc(S(=O)(=O)Nc3cc(C(C)(C)C)n[nH]3)cc12	3.26
CCS(=O)(=O)CCNC(=O)NCc1ccccc1-n1cccn1	4.87
CCOc1ccc(C#N)cc1NC(=O)N1CCCC(NC(=O)CC)C1 (stereo unspecified)	0.711
O=C(CCCn1cncn1)NC1(c2ccccc2)CCC1	-11.5
Cc1cccc(N2CCN(C(=O)CN3CCN(CCO)CC3)CC2)c1	-15.5
CC(C)Cc1cc(C(=O)NCc2nnc[nH]2)[nH]n1	-2.95
CC(C)(C)c1ncc(C(=O)N2CCN(C(=O)c3ccc[nH]3)CC2)c(O)n1	-6.74
COc1ccccc1[C@@H]1CN(Cc2ccncc2)C[C@H]1C(=O)O	-4.23
CCN(CCOc1ccc(F)cc1)C(=O)c1ccncc1Cl	-3.35
Cc1nn(CCN2CCSCC2)cc1CNCC1CC1	-7.03
CC(C)Oc1cc(N2CC[C@@H](N3CCOCC3)[C@H](O)C2)nc(N)n1	-2.32
CC(=O)N1CCN(C(=O)c2snnc2C)[C@H]2CS(=O)(=O)C[C@H]21	-0.145
Cc1cccc(CN2C(=O)OCC2CO)c1F (stereo unspecified)	-2.13
O=C(NCCC1COc2ccccc2O1)c1ccc(-c2cc[nH]n2)nc1 (stereo unspecified)	-6.84
O=C(N[C@@H]1CCCNC1)C1(Oc2ccc(Cl)cc2)CCNCC1	-4.73
O=C(O)CNc1cc(-c2cc(C(=O)NC3CC3)ccn2)c2cc[nH]c2n1	-5.2
CCC1CN(C(=O)c2cccnc2O)CCC(=O)N1Cc1ccccc1 (stereo unspecified)	3.65
Cc1ccc([C@@H]2CN(C(=O)c3ccc[nH]3)C[C@H]2NC(=O)C2CC2)cc1	-21.5
COc1c(C2CCCN2C(=O)c2csc(C3CC3)n2)c(C)nn1C (stereo unspecified)	4.53

Structure (SMILES)	cytotoxicity at 10 µM [%]
Cc1nc(C)c(CN2CCC(N(C)Cc3nnc(C4CC4)o3)C2)s1 (stereo unspecified)	-4.18
O=C(CCOc1ccccc1F)N1CCCCC1Cn1cccn1 (stereo unspecified)	-4.47
NC(=O)C1CN(C(=O)Nc2ccc(SC(F)(F)F)cc2)CCO1 (stereo unspecified)	-12.9
COc1c(C2CCCN2Cc2nc(-c3ccco3)no2)c(C)nn1C (stereo unspecified)	-10.2
COc1ccnc(N2CCN(C(=O)c3ccn(C)c(=O)c3)CC2)n1	-13.7
COc1c(CNCc2cccc(Cn3cncn3)c2)c(C)nn1C	-11.2
Cc1nn(CC(C)C)c(N(C)C)c1CNCc1ccccc1CO	-15.2
Cc1nn(C)c(N(C)C)c1CNCCS(C)(=O)=O	-17.4
CC(C)Oc1ccc(C(=O)N2CCCCC2Cn2cccn2)cn1 (stereo unspecified)	-14.9
CCn1ccnc1CN1CCCN(C(=O)c2cnn(C)c2)CC1	-7.25
Cc1cc(C)c(CNC(=O)N2CCN(c3ccncc3)CC2)c(=O)[nH]1	-3.57
Cc1ccccc1C(=O)Nc1cnn(CCN2CCOCC2)c1	-11.7
CCc1nc(CN2CCCC(NCc3nc4ccccc4o3)C2)no1 (stereo unspecified)	-3.81
CS(=O)(=O)c1ccc(CNC(=O)Nc2cn[nH]c2)cc1	-1.88
CN(Cc1ccc(F)cc1)C(=O)NCc1nnc2n1CCC2	-17.8
COc1ccc(-c2cnc(CN3CCCC3Cn3cccn3)o2)cc1 (stereo unspecified)	-5.71
CC(C)c1noc(CCC(=O)NCC2CCC(C(N)=O)CC2)n1 (stereo unspecified)	-31.6
CCS(=O)(=O)c1ccccc1C(=O)N1CCCC(n2cccn2)C1 (stereo unspecified)	-29.9
CCc1nc(C2CCCN2C(=O)c2ccc3c(c2)[nH]c(=O)n3C)no1 (stereo unspecified)	1.04
Cc1cc(C)n(CC2CN(c3ncnc4[nH]ccc34)CCO2)n1 (stereo unspecified)	-6.88
O=C(c1cnc(-c2cnccn2)s1)N1CCCC1Cn1cccn1 (stereo unspecified)	-3.99
O=C(CCOCC(F)(F)F)N1CCCC1c1noc(C2CC2)n1 (stereo unspecified)	0.111
CCCc1nc(CN2CCc3c(ncn3C3CC3)C2)cs1	-0.0225

Structure (SMILES)	cytotoxicity at 10 µM [%]
CCCc1nc(C)c(C(=O)NCCN2CCCCC2)s1	-0.906
Cc1noc(C2CCCN(C(=O)c3ccc(F)cc3F)C2)n1 (stereo unspecified)	2.01
O=C(c1ccccn1)N1CCC(Nc2cccnn2)CC1	-0.121
Cc1cnn(CC2CCCCN2Cc2cc(C)on2)c1 (stereo unspecified)	-5.36
c1ccc(-c2noc(CN3CCOC(Cn4cccn4)C3)n2)nc1 (stereo unspecified)	-15
Cc1nn2cccnc2c1C(=O)N1CCCC(n2ccnc2)C1 (stereo unspecified)	-4.62
CCNc1cc2c(nn1)CCN(C(=O)c1ccc(CNC(C)=O)o1)C2	-10.8
CC(Cn1cccn1)NC(=O)NCc1cccnc1OC1CCCC1 (stereo unspecified)	4.86
COc1ccc(CN(C)CC2CCCN2c2cccnn2)cc1F (stereo unspecified)	4.48
Cc1nc(Nc2cnccn2)cc(C2CN(C(C)C)C2)n1	-27.1
c1cc(CNCC2Cn3nncc3CO2)co1 (stereo unspecified)	7.8
Cc1ccc(CN2C[C@@H]3[C@@H](C(=O)NCC4CC4)CCS(=O)(=O)[C@@H]3C2)cc1	-4
Cc1cnc(N2C[C@H]3CCN(CC4CC4)C[C@H]3C2)nc1	6.34
Cc1ccc(S(=O)(=O)NC(C)(C)CN)c(F)c1	-8.73
COc1ccc(CN2C[C@@H](OCc3csc(C)n3)[C@H]3COC[C@H]32)cc1	-17.3
CC(NCc1cccc(C#N)c1)c1ccccn1 (stereo unspecified)	-9.61
CCOCC1CN(Cc2cccnc2)Cc2nn(C)cc21 (stereo unspecified)	-81.6
Cc1noc(C)c1CN1CCOC2(CCCN(c3ncccn3)C2)C1 (stereo unspecified)	8.27
O=C(Nc1ccc(F)cc1)N1C[C@@H]2CC[C@H]1CN(Cc1cccnc1)C2	-13.4
